The values that follow come from ChEMBL document CHEMBL5154715, “Phenolic Lipids Derived from Cashew Nut Shell Liquid to Treat Metabolic Diseases” (J Med Chem, 2022).

pEC50: −log10 of the molar value. Calls of active or inactive are those of the source.

Data set [1] concerns the target T1, Peroxisome proliferator-activated receptor alpha (Homo sapiens) (UniProt Q07869).
T1 sequence (whole entry): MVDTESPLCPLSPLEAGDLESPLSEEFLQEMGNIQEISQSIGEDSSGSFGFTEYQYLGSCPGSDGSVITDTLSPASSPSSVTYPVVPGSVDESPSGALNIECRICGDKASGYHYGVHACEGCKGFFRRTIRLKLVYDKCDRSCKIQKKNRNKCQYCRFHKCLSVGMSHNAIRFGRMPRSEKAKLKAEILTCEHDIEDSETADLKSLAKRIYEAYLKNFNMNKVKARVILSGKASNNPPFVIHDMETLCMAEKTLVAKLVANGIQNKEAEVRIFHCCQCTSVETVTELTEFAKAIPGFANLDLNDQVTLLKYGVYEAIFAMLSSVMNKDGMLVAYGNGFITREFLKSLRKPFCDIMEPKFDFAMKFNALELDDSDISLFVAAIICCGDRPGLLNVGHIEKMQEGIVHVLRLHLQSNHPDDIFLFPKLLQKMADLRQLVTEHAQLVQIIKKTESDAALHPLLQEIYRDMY
The data set is described as follows: Agonist activity at human PPARalpha expressed in HEK293 cells assessed as maximal activity by luciferase/beta-galactosidase reporter gene assay relative to GW7647. The data set is classed as cell-based. Summed up: (§1)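 HEK293 cells in charcoal-stripped FBS, calcium phosphate co-transfected with GAL4-hPPAR LBD fusion, UAS-luciferase and β-galactosidase. Ligand added 6–8 h post transfection, full dose–response, harvested 14–16 h later. Luciferase normalized to β-galactosidase.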
A general note: A reporter such as luciferase makes a cellular process visible.

The target of data set [2] is T2, Peroxisome proliferator-activated receptor alpha (Mus musculus) (UniProt P23204).
T2 sequence (whole entry): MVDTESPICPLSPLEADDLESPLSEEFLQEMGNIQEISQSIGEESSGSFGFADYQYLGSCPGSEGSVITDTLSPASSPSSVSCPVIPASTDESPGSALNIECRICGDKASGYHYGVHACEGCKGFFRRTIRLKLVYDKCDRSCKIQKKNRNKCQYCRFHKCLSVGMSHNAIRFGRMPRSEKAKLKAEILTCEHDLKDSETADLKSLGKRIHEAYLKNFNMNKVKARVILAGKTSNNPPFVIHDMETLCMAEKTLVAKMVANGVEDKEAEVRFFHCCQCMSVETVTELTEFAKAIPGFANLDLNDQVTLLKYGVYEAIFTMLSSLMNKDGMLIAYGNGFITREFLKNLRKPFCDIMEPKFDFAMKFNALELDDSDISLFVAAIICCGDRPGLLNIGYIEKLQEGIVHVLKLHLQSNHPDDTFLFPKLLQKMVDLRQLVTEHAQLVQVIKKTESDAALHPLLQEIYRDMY
The data set is described as follows: Agonist activity at human PPARalpha in mouse hepatocytes assessed as induction of fabp1 mRNA expression at 50 uM incubated for 16 hrs by quantitative real-time PCR analysis. The note with it: Hepatocyte, filed as agonist. It counts as cell-based. Summed up: (§2)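 Collagenase-perfused mouse primary hepatocytes from WT mice, plated 2 h in attachment medium, overnight in M199 with 5% charcoal-stripped FBS and 1 nM insulin. Treated next day in serum-free M199 with 50 μM compound for 16 h. RNA qPCR (SYBR Green), comparative Ct method.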
For orientation: In qPCR the cycle at which signal appears reflects the starting amount.

A further data set has as its system Hepatocyte. The data set is described as follows: Cytotoxicity against mouse primary hepatocytes at 25 uM by MTT assay. It counts as toxicity, cell-based. The conditions noted are these: 264 h, time 11 day. In general terms: Tetrazolium dyes change colour on reduction, which living cells bring about.
Data set [3] has as its target T3, Peroxisome proliferator-activated receptor gamma (Homo sapiens) (UniProt P37231).
T3 sequence (whole entry): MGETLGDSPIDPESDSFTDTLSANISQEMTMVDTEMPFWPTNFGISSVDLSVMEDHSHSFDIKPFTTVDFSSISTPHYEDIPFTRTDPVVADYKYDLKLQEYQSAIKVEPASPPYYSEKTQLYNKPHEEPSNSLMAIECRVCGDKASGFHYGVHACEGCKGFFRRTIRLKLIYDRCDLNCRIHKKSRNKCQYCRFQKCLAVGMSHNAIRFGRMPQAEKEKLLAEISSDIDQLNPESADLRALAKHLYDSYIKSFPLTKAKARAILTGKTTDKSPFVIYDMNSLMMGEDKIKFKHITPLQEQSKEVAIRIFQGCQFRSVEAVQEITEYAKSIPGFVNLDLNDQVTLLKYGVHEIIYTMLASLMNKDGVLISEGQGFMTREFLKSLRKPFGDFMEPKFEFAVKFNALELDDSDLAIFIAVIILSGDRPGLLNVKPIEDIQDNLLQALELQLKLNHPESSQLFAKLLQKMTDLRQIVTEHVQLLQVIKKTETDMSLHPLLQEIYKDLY
Kind of data set: Agonist activity at human PPARgamma transfected in HEK293 cells assessed as relative luciferase unit at 50 uM measured after 16 hrs by luciferase reporter gene assay. The conditions noted are these: filed as agonist. It counts as cell-based. Summed up: (§3)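 GAL4-hPPAR (α or γ) plus UAS-luciferase and β-galactosidase transiently co-transfected into HEK293 cells, then treated with 50 μM compound for 16 h. RLU = luciferase/β-galactosidase × time, vehicle (DMSO) set to 1. Mean ± SD, N = 3; one-way ANOVA with Holm–Šidák vs vehicle.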

The next data set concerns HEK293. Kind of data set: Cytotoxicity against HEK293 cells at 25 uM by MTT assay. The note with it: human, hek293, 264 h, time 11 day. It counts as toxicity, cell-based. The essentials: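 MTT assay in HEK293 cells with compounds dosed at 25 μM.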
The target in data set [4] is T4, Peroxisome proliferator-activated receptor gamma (Homo sapiens, UniProt P37231).
T4 sequence (P37231 whole entry): T3 sequence (whole entry)
The data set is described as follows: Agonist activity at human PPARgamma expressed in HEK293 cells by luciferase/beta-galactosidase reporter gene assay. It counts as cell-based. Summed up:
as §1

Data set [5] addresses T3, Peroxisome proliferator-activated receptor gamma (Homo sapiens). Kind of data set: Agonist activity at human PPARgamma expressed in HEK293 cells assessed as maximal activity by luciferase/beta-galactosidase reporter gene assay relative to rosiglitazone. The data set is classed as cell-based. Summed up: as §1
In data set [6] the target is T1, Peroxisome proliferator-activated receptor alpha (Homo sapiens). Kind of data set: Agonist activity at human PPARalpha transfected in HEK293 cells assessed as relative luciferase unit at 50 uM measured after 16 hrs by luciferase reporter gene assay. The data set is classed as cell-based. The note with it: filed as agonist. Summed up:
as §3

Data set [7] concerns the target T5, Peroxisome proliferator-activated receptor delta (Homo sapiens) (UniProt Q03181).
T5 sequence (whole entry): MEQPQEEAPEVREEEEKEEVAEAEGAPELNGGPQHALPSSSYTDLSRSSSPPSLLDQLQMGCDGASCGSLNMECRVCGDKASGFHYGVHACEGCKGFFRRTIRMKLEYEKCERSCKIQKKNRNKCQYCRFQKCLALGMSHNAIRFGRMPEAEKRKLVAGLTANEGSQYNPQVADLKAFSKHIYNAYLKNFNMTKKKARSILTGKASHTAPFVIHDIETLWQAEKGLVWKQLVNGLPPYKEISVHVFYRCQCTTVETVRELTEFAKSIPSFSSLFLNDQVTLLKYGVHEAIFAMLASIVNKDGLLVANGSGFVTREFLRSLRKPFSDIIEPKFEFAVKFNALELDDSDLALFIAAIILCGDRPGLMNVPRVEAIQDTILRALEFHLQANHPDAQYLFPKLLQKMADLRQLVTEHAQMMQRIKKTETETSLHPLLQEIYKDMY
The conditions noted are these: HEK293, filed as agonist.

Data set [8] addresses T2, Peroxisome proliferator-activated receptor alpha (Mus musculus). The data set is described as follows: Agonist activity at human PPARalpha in mouse hepatocytes assessed as induction of Fgf21 mRNA expression at 50 uM incubated for 16 hrs by quantitative real-time PCR analysis. It counts as cell-based. The conditions noted are these: Hepatocyte, filed as agonist. Summed up:
as §2

The target in data set [9] is T6, Peroxisome proliferator-activated receptor alpha (Homo sapiens, UniProt Q07869).
T6 sequence (Q07869 whole entry): T1 sequence (whole entry)
Kind of data set: Agonist activity at human PPARalpha expressed in HEK293 cells by luciferase/beta-galactosidase reporter gene assay. It counts as cell-based. The essentials:
as §1

Data set [10] concerns the target T2, Peroxisome proliferator-activated receptor alpha (Mus musculus). The data set is described as follows: Agonist activity at human PPARalpha in mouse hepatocytes assessed as induction of Pdk4 mRNA expression at 50 uM incubated for 16 hrs by quantitative real-time PCR analysis. The note with it: Hepatocyte, filed as agonist. It counts as cell-based. The essentials:
as §2

In data set [11] the target is T5, Peroxisome proliferator-activated receptor delta (Homo sapiens). The data set is described as follows: Stabilization of human PPARdelta LBD assessed as change in melting temperature at 50 uM by thermal shift assay. The essentials: (§4)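 Purified hPPAR LBD at 1 mg/mL (∼25 μM) with ligand (α-LBD at 25 μM; γ- and δ-LBD at 50 μM). Static light scattering at 473 nm from 25 to 70 °C in 0.5 °C steps, 1 °C/min. Tm from four-parameter fit; ΔTm relative to DMSO; mean ± SEM, N = 3.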

The target of data set [12] is T3, Peroxisome proliferator-activated receptor gamma (Homo sapiens). The conditions noted are these: dose 50.0 µM.
In data set [13] the test system is Danio rerio. Kind of data set: In vivo agonist activity at human GFP-tagged PPARgamma in transgenic zebrafish assessed as increase in GFP expression in tail bud at 0.1 uM measured after 14 hrs by microscopy.
Data set [14] has as its target T3, Peroxisome proliferator-activated receptor gamma (Homo sapiens). Kind of data set: Stabilization of human PPARgamma LBD assessed as change in melting temperature at 50 uM by thermal shift assay.
The target in data set [15] is T7, Peroxisome proliferator-activated receptor gamma (Mus musculus) (UniProt P37238).
T7 sequence (whole entry): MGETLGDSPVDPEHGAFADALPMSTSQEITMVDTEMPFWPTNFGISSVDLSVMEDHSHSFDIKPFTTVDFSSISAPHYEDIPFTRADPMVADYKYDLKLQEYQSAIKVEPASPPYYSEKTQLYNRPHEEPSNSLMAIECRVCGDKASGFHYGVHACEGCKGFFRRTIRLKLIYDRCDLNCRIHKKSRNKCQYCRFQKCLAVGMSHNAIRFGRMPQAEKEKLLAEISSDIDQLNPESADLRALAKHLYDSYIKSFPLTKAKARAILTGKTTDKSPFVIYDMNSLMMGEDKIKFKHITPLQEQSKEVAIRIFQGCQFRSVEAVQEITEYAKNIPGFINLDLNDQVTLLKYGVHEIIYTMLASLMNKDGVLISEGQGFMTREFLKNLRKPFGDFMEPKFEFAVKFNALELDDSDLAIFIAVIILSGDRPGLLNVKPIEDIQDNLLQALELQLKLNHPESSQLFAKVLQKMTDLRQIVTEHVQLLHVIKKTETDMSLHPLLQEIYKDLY
Kind of data set: Agonist activity at human PPARgamma in mouse 3T3-L1 cells assessed as induction of adipogenic differentiation at 25 uM measured after 11 days by Oil Red O staining analysis. The data set is classed as cell-based. The conditions noted are these: filed as agonist, time 11.0 day. The essentials: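 3T3-L1 cells differentiated for 11 days (IBMX/dexamethasone/insulin induction, then insulin, then maintenance medium) with 25 μM compound or 10 μM rosiglitazone from day 0. Cells formalin-fixed and stained with 0.6% Oil Red O. Lipid quantified spectrophotometrically after dye extraction.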

The target of data set [16] is T1, Peroxisome proliferator-activated receptor alpha (Homo sapiens). The data set is described as follows: Stabilization of human PPARalpha LBD assessed as change in melting temperature at 25 uM by thermal shift assay. The essentials:
as §4

In data set [17] the test system is Danio rerio. Kind of data set: In vivo agonist activity at human GFP-tagged PPARalpha in transgenic zebrafish assessed as increase in GFP expression in brain at 8.9 uM measured after 14 hrs by microscopy.
Data set [18] can be described thus: Metabolic stability in C57BL/6 mouse liver microsomes assessed as half life. The conditions noted are these: time 2 min. The data set is classed as ADME, Microsome.
A short description of data set [19]: Metabolic stability in C57BL/6 mouse liver microsomes assessed as parent compound remaining incubated for 120 mins. It counts as ADME, Microsome. The conditions noted are these: read-out: Stability.
The target of data set [20] is T5, Peroxisome proliferator-activated receptor delta (Homo sapiens). Kind of data set: Stabilization of human PPARdelta LBD assessed as change in melting temperature at 50 uM by thermal shift assay.

As for `CCCCCCCCCCCCCCCc1cccc(OCC(=O)O)c1`, the Emax in [1] is 30%; in [5] (filed as agonist), above 90%. Moreover, the outcome in data set [2], in [3], in data set [6], in [8] and in data set [10] was Active. Further, the Activity entry in the data set with Hepatocyte is “Non-Toxic”; in the data set with HEK293, “Toxic”. The figures for the pEC50 in data set [4] and in [9] were 5.43 and 5.96, respectively. Also, the EC50 in data set [7] stood at 10 µM.
Regarding `O=C(O)COc1ccc(SCC=C(c2ccc(Br)cc2)c2ccc(Br)cc2)cc1Cl`, the shift in melting temperature (ΔTm) in data set [11] amounted to 7.7 °C.
As to `CN(CCOc1ccc(CC2SC(=O)NC2=O)cc1)c1ccccn1` (centres undefined), the ΔTm in data set [12] and in data set [14] was 5 °C throughout. Also, the result in the data set with Danio rerio [13] was Active.
As to `CCCCCCCCCCCCCCCc1cccc(OC(C)(C)C(=O)OCC)c1`, the result (in data set [15]; in [3]; in the data set with Danio rerio [17]; in data set [6]) was Active. Further, the Emax in [1] worked out at 5%; in data set [5], 30%. Moreover, the shift in melting temperature (ΔTm) was determined as 0.6 °C in data set [16], 0.2 °C in [14] and 0.5 °C in data set [20]. Besides, the pEC50 was 5.41 in data set [4] and 5.05 in data set [9]. The half-life in data set [18] is 5.58 h. Moreover, the remaining at 2 h in data set [19] worked out at 78%.

The term pEC50 denotes the negative decadic logarithm of the EC50, by convention in mol/L. Broadly, the EC50 is the concentration giving half of the maximal effect. A high value points to lower potency in that assay. As usually defined, the ΔTm is the shift of the melting midpoint relative to a reference. In general, half-life refers to the time needed for the level to fall by half in the phase considered.
